Screening data: PubChem, Broad Institute
LANA DNA inh: inhibitors of KSHV C-LANA binding to DNA, primary screen, biochemical, fluorescence polarization, FAM-LBS DNA, MBP-C-LANA, single point; inhibition, % at 9 µM; actives 0.078% (n = 340,000); AID 504423, 2011;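 active = highest replicate inhibition at or above 60% at 9 µM, even if other replicates fall short; inactive = all replicates below 60% inhibition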;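 also: 0% = neutral control wells and 100% = 4 µM acridine orange control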
CAL PDZ FP-1: untagged CAL PDZ binding inhibitors, primary screen, biochemical, fluorescence polarization, HTS. Golgi-associated PDZ and coiled-coil motif-containing protein (Homo sapiens), Q9HD26. purified CAL PDZ, TMR-peptide fluorescence polarization, 1 h. inhibition, % at 24.9 µM. actives 0.92% (n = 300,000);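 active = mean inhibition of at least 30% with at least half of replicates also reaching 30%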;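 also: 0% = DMSO neutral control and 100% = excess unlabeled competitor peptide PRC23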
Keap1-Nrf2 PPI: Keap1-Nrf2 protein-protein interaction inhibitors, primary screen, biochemical, fluorescence polarization, single point; Kelch-like ECH-associated protein 1 (Homo sapiens), Q14145; Keap1 Kelch-Nrf2 peptide fluorescence polarization, 1536-well; inhibition, % at 9.4 µM; actives 0.15% (n = 340,000); in the data active = inhibition above about 12%;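 also: human Keap1 Kelch domain with fluorescein labeled Nrf2 9mer peptide probe; 0% = neutral control wells and 100% = peptide positive control; higher means more block of Keap1 binding to Nrf2 peptide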
Target sequence (Q14145 whole entry, looked up, the tested form may be a part): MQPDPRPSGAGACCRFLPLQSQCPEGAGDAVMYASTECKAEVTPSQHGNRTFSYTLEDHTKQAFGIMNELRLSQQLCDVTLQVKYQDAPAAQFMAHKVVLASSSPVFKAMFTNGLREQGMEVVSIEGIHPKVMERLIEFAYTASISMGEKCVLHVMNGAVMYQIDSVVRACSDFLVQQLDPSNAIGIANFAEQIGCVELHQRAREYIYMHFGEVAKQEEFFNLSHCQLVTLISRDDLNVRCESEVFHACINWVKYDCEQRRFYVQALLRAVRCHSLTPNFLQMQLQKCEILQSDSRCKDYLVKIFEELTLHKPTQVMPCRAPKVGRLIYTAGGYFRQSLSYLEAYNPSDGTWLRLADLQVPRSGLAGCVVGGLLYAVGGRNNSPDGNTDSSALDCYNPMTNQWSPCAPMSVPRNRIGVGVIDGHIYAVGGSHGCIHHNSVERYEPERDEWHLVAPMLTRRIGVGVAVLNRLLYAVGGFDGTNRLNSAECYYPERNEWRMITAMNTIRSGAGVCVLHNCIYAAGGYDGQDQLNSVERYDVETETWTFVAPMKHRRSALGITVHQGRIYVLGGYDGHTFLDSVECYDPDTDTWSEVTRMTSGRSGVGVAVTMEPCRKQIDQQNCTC
miR-122 sensor: miR-122 Renilla sensor signal increase in Huh7, primary screen, miR-122 inhibitor project, cell-based, single point, plate reader. Huh7 miR-122 Renilla luciferase sensor, 48 h; neutral wells = 0, positive control = 100. activation (reporter increase), % at 12.5 µM. actives 0.3% (n = 340,000);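 active = mean replicate activation score at least 90 and every replicate individually at or above 90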;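 also: higher luciferase means less miR-122 activity so hits act as miR-122 inhibitors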
CAL PDZ FP-2: CAL PDZ peptide-binding inhibitors, primary screen, biochemical, fluorescence polarization, Cer-tagged CAL PDZ, HTS | Golgi-associated PDZ and coiled-coil motif-containing protein (Homo sapiens), Q9HD26 | AID 504414, 2011 | inhibition, % at 20 µM | purified CAL PDZ, TMR-peptide fluorescence polarization, 1 h | actives 0.02% (n = 330,000);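 active = highest replicate inhibition of at least 40%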;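 also: plate controls were DMSO neutral control wells for no effect and unlabeled competitor peptide control wells for full effect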
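Material: tagged CAL PDZ protein CerCALP, purified; buffer or medium: sodium phosphate/NaCl buffer pH 7.4 with TCEP, IgG, Thesit; also added: fluorescent TMR peptide probe; schedule: 1 h incubation at room temperature before polarization reading; technique: fluorescence polarization from S- and P-plane intensities, G-factor corrected; control set: unlabelled peptide and DMSO controls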
* = called active by the depositor; . = no result given; [ ] = dose if it differs, or a comment. Shown are actives, neighbours in structure and some others; about 1.1% of the full set was active somewhere.

SMILES | LANA DNA inh | CAL PDZ FP-1 | Keap1-Nrf2 PPI | miR-122 sensor | CAL PDZ FP-2
CO[C@H]1CN(C)C(=O)c2ccc(NS(C)(=O)=O)cc2OC[C@H](C)N(C(=O)c2ccc3c(c2)OCO3)C[C@@H]1C | . | . | . | 5[16.7 µM] | .
Oc1ccc2ccccc2c1/C=N/n1cnnc1 | 1 | . | 3 | 12 | 0
C[C@@H]1CN([C@H](C)CO)C(=O)c2cccc(NS(=O)(=O)c3cn(C)cn3)c2O[C@@H]1CN(C)Cc1ccc(Cl)c(Cl)c1 | . | . | . | 0[16.7 µM] | .
O=C(O)c1ccc(NS(=O)(=O)c2ccc3c(c2)C2C=CCC2C(c2ccccc2F)N3)cc1 (configuration not stated) | 108* | 1 | -4 | -5 | 0
CCC(=O)Nc1ccc(S(=O)(=O)NCc2ccco2)cc1 | 2 | -1 | -3 | 3 | 144*
CCCC(=O)Nc1ccc2c(c1)C(=O)N(C)[C@H]1CC[C@@H](CC(=O)NCC(F)(F)F)O[C@H]1CO2 | . | . | . | 143*[16.7 µM] | .
C1CCN(c2nc3nonc3nc2N2CCCC2)C1 | -1 | 1 | -2 | -7 | -2
OCCC1CN(Cc2ccc3nonc3c2)CCN1Cc1ccsc1 (configuration not stated) | 0 | 4 | -1 | 7 | -1
CCCC(=O)Nc1ccc2c(c1)C(=O)N(C)[C@H]1CC[C@@H](CC(=O)NCc3ccccc3Cl)O[C@H]1CO2 | . | . | . | 60[16.7 µM] | .
COCCNC(=O)C[C@@H]1CC[C@H]2[C@@H](COc3ccc(NC(=O)C4CCCC4)cc3C(=O)N2C)O1 | . | . | . | 1[16.7 µM] | .
CCOc1cc(C(=S)N2CCN(C)CC2)ccc1OCC(=O)N1CCOCC1 | -2 | 31* | -4 | -1 | -1
CCCNS(=O)(=O)c1ccc(OC)c(Cl)c1Cl | 0 | -7 | 7 | 33 | 0
CCC(=O)NCc1cc(-c2nn(C)c(=O)c3ccccc23)ccc1C | 0 | -4 | -2 | 6 | .
CCSc1nsc(NC(=O)Nc2cccc(F)c2)n1 | 1 | 70* | 1 | -23 | 8
O=C(OCCN1C(=O)c2cccc3c(N4CCOCC4)ccc(c23)C1=O)c1ccccc1Cl | 48 | -2 | 55* | . | -2
N#Cc1ccc(NC(=S)N2CCC3CC2c2cc(-c4ccc5c(c4)OCO5)ccc23)cc1 (configuration not stated) | . | . | . | 110* | .
Cc1ccc(S(=O)(=O)Nc2ccc3c(c2)C(=O)N([C@@H](C)CO)C[C@@H](C)[C@@H](CN(C)S(C)(=O)=O)O3)cc1 | . | . | . | -5[16.7 µM] | .
CC1Cc2cc(S(=O)(=O)NCCc3ccccc3)ccc2N1C(=O)C1CC1 (configuration not stated) | 0 | -3 | 3 | 132* | -3
Cc1nc2cc(NS(=O)(=O)c3c(C)c(C)cc(C)c3C)ccc2s1 | 1 | -5 | 0 | 313* | .
Cc1ccc(CNc2nc(N)c([N+](=O)[O-])c(NCCO)n2)cc1 | 2 | 62* | -3 | 8 | 0
CCOC(=O)C1(C(F)(F)F)N=C(c2ccccc2F)OC(N(C)C)=N1 (configuration not stated) | 2 | -4 | -8 | -10 | -1
CCNC(=O)c1ccccc1NC(=O)C1CC(=O)N(C(C)C)C1 (configuration not stated) | 1 | 62* | -2 | -2 | 3
OCCC1CN(Cc2ccc3cc(Cl)ccc3n2)CCN1Cc1ccsc1 (configuration not stated) | 0 | 72* | -6 | -3 | -1
C[C@@H]1CN([C@H](C)CO)C(=O)c2cc(NC(=O)Cc3ccccc3)ccc2O[C@@H](C)CCCCO[C@@H]1CN(C)CC1CCCCC1 | . | . | . | 5[16.7 µM] | .
COc1cc(C)c(Cl)c(C)c1S(=O)(=O)NCc1cccnc1 | 1 | -2 | 1 | 121* | -1
O=C(O)Cc1sc(Nc2cccc3ccccc23)nc1-c1ccc(Cl)cc1 | 0 | 62* | -2 | . | .
